Test results: ChEMBL document CHEMBL1145016, “Synthesis and antitumor activity of conjugates of muramyldipeptide or normuramyldipeptide with hydroxyacridine/acridone derivatives” (J Med Chem, 2003)
The source made the active and inactive calls.

How the values were obtained:
[1] = system: Mus musculus; test: Evaluated in vivo for percent of tumor weight in treated/control of mice at 1.34 mg/kg for 7 days by intraperitoneal treatment on NCI-H460 non-small cell lung cell line; assay type: functional
[2] = system: Mus musculus; test: Evaluated in vivo for percent growth delay in mice at 1.50 mg/kg for 10 days by intraperitoneal treatment on UACC-62 melanoma cell line; assay type: functional; details: dose 1.5 mg/kg
[3] = Evaluated in vivo for intraperitoneal score in hallow fiber assay; assay type: functional
In short: (§1)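 NCI hollow fiber preliminary in vivo assay; scores recorded separately for intraperitoneal (ip) and subcutaneous (sc) fiber implantation sites, with an activity criterion applied (Y/N). Procedure detailed in prior work.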

[4] = system: Mus musculus; test: Evaluated in vivo for percent growth delay in mice at 1.34 mg/kg for 7 days by intraperitoneal treatment on NCI-H460 non-small cell lung cell line; assay type: functional
[5] = system: Mus musculus; test: Evaluated in vivo for toxic deaths of mice at 0.90 mg/kg for 5 days by intraperitoneal treatment on HCT-15 colon cell line; assay type: toxicity, organism-based; design: dose 0.9 mg/kg, route intraperitoneal; details: ip, 0.9 mg/kg, 120 h
In short: (§2)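 Nude mice carrying subcutaneous human tumor xenografts, tested at NCI Bethesda; compound given on the stated schedule, intraperitoneally (IP) or intravenously (IV). Three dose levels were tested, and the table reports only the optimal one. Toxic deaths are scored per treatment group alongside tumor weight end points.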

[6] = system: Mus musculus; test: Evaluated in vivo for percent of tumor weight in treated/control of mice at 1.00 mg/kg for 7 days by intraperitoneal treatment on AS283 lymphoma cell line; assay type: functional
[7] = system: Mus musculus; test: Evaluated in vivo for percent growth delay in mice at 0.67 mg/kg for 12 days by intraperitoneal treatment on COLO 205 colon cell line; assay type: functional
[8] = Tested for cytotoxicity (lethal concentration) of compound, activity expressed as MID log LC50; assay type: functional
In short: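 MID is the calculated mean of LC50 concentrations (M) across the cell line panel, where LC50 is the half-lethal concentration. It is reported as a log value.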

[9] = system: Mus musculus; test: Evaluated in vivo for percent growth delay in mice at 0.90 mg/kg for 7 days by intraperitoneal treatment on RXF-393 renal cell line; assay type: functional; details: dose 0.9 mg/kg
[10] = system: Mus musculus; test: Evaluated in vivo for toxic deaths of mice at 1.50 mg/kg for 10 days by intraperitoneal treatment on UACC-62 melanoma cell line; assay type: toxicity, organism-based; design: dose 1.5 mg/kg, route intraperitoneal; details: ip, 1.5 mg/kg, 240 h; in short: as §2
[11] = system: Mus musculus; test: Evaluated in vivo for percent growth delay in mice at 1.80 mg/kg for 24 (38) days by intravenous treatment on MDA-MB-435 breast cell line; assay type: functional; details: dose 1.8 mg/kg
[12] = system: Mus musculus; test: Evaluated in vivo for toxic deaths of mice at 1.80 mg/kg for 24 (38) days by intravenous treatment on MDA-MB-435 breast […] cell line; assay type: toxicity, organism-based; design: dose 1.8 mg/kg, route intravenous; details: 1.8 mg/kg; in short: as §2
[13] = Evaluated in vivo for subcutaneous score in hallow fiber assay; assay type: functional; in short: as §1
[14] = system: Mus musculus; test: Evaluated in vivo for toxic deaths of mice at 0.90 mg/kg for 7 days by intraperitoneal treatment on RXF-393 renal cell line; assay type: toxicity, organism-based; design: dose 0.9 mg/kg, route intraperitoneal; details: ip, 0.9 mg/kg, 168 h; in short: as §2
[15] = system: Mus musculus; test: Evaluated in vivo for percent of tumor weight in treated/control of mice at 1.50 mg/kg for 10 days by intraperitoneal treatment on UACC-62 melanoma cell line; assay type: functional; details: dose 1.5 mg/kg
[16] = system: Mus musculus; test: Evaluated in vivo for percent growth delay in mice at 1.00 mg/kg for 7 days by intraperitoneal treatment on AS283 lymphoma cell line; assay type: functional
[17] = system: Mus musculus; test: Evaluated in vivo for percent of tumor weight in treated/control of mice at 0.90 mg/kg for 5 days by intraperitoneal treatment on HCT-15 colon cell line; assay type: functional; details: dose 0.9 mg/kg
[18] = system: Mus musculus; test: Evaluated in vivo for toxic deaths of mice at 1.00 mg/kg for 7 days by intraperitoneal treatment on AS283 lymphoma cell line; assay type: toxicity, organism-based; design: dose 1 mg/kg, route intraperitoneal; details: ip, 168 h; in short: as §2
[19] = system: Mus musculus; test: Evaluated in vivo for percent of tumor weight in treated/control of mice at 0.67 mg/kg for 12 days by intraperitoneal treatment on COLO 205 colon cell line; assay type: functional
[20] = system: Mus musculus; test: Evaluated in vivo for percent growth delay in mice at 0.90 mg/kg for 5 days by intraperitoneal treatment on HCT-15 colon cell line; assay type: functional; details: dose 0.9 mg/kg
[21] = system: Mus musculus; test: Evaluated in vivo for toxic deaths of mice at 1.34 mg/kg for 7 days by intraperitoneal treatment on NCI-H460 non-small cell lung cell line; assay type: toxicity, organism-based; design: dose 1.34 mg/kg, route intraperitoneal; details: ip, 168 h; in short: as §2
[22] = system: Mus musculus; test: Evaluated in vivo for percent of tumor weight in treated/control of mice at 0.90 mg/kg for 7 days by intraperitoneal treatment on RXF-393 renal cell line; assay type: functional; details: dose 0.9 mg/kg
[23] = Evaluated in vivo for intraperitoneal + subcutaneous score in hallow fiber assay; assay type: functional; in short: as §1
[24] = system: Mus musculus; test: Evaluated in vivo for toxic deaths of mice at 0.67 mg/kg for 12 days by intraperitoneal treatment on COLO 205 colon cell line; assay type: toxicity, organism-based; design: dose 0.67 mg/kg, route intraperitoneal; details: ip, 288 h; in short: as §2
[25] = system: Mus musculus; test: Evaluated in vivo for percent of tumor weight in treated/control of mice at 1.80 mg/kg for 24 (38) days by intravenous treatment on MDA-MB-435 breast cell line; assay type: functional; details: dose 1.8 mg/kg
[26] = system: MCF7; test: Tested for cytotoxicity of compound against MCF-7 (breast) cell line; IA means inactive.; assay type: functional, cell-based; details: Homo sapiens
[27] = system: NCI-H460; test: Tested for cytotoxicity of compound against NCI-H460 (lung)cell line; IA means inactive.; assay type: functional, cell-based; details: Homo sapiens
[28] = system: SF-268; test: Tested for cytotoxicity of compound against SF-268 (CNS) cell line; IA means inactive.; assay type: functional, cell-based; details: Homo sapiens
[29] = system: NCI-H460; test: Tested for cytotoxicity of compound against NCI-H460 (lung)cell line; Compound was active.; assay type: functional, cell-based; details: Homo sapiens
[30] = system: SF-268; test: Tested for cytotoxicity of compound against SF-268 (CNS) cell line; Compound was active.; assay type: functional, cell-based; details: Homo sapiens
[31] = system: MCF7; test: Tested for cytotoxicity of compound against MCF-7 (breast) cell line; Compound was active.; assay type: functional, cell-based; details: Homo sapiens

## CC(=O)N[C@@H]1[C@H](OCc2ccccc2)OC(CO)C(O)[C@H]1OC(C)C(=O)N[C@H](C)C(=O)N[C@H](CCC(=O)OCCNc1c2ccccc2nc2cccc([N+](=O)[O-])c12)C(N)=O (stereo partly specified)
[1]
  Tumor weight: 54%
[2]
  Growth delay (T-C/C): 2%
[3]
  Score: 12
[4]
  Growth delay (T-C/C): 21%
[5]
  Toxic deaths: 2
[6]
  Tumor weight: 63%
[7]
  Growth delay (T-C/C): 11%
[8]
  MID log LC50: 6.85 M
[9]
  Growth delay (T-C/C): 32%
[10]
  Toxic deaths: 0
[11]
  Growth delay (T-C/C): 17%
[12]
  Toxic deaths: 2
[13]
  Score: 8
[14]
  Toxic deaths: 0
[15]
  Tumor weight: 89%
[16]
  Growth delay (T-C/C): 9%
[17]
  Tumor weight: 79%
[18]
  Toxic deaths: 0
[19]
  Tumor weight: 75%
[20]
  Growth delay (T-C/C): 5%
[21]
  Toxic deaths: 1
[22]
  Tumor weight: 81%
[23]
  Score: 20
[24]
  Toxic deaths: 0
[25]
  Tumor weight: 60%

## CC(=O)N[C@@H]1[C@H](OCc2ccccc2)OC(CO)C(O)[C@H]1OCC(=O)N[C@H](C)C(=O)N[C@H](CCC(=O)OCCNC(=O)c1cccc2c(=O)c3ccccc3[nH]c12)C(N)=O (stereo partly specified)
[26]
  IA: inactive
[27]
  IA: inactive
[28]
  IA: inactive

## CC(=O)N[C@@H]1[C@H](OCc2ccccc2)OC(CO)C(O)[C@H]1OC(C)C(=O)N[C@@H](C(=O)N[C@H](CCC(=O)OCCCNC(=O)c1cccc2cc3ccccc3nc12)C(N)=O)C(C)C (stereo partly specified)
[26]
  IA: inactive
[27]
  IA: inactive
[28]
  IA: inactive

## CC(=O)N[C@@H]1[C@H](OCc2ccccc2)OC(CO)C(O)[C@H]1OCC(=O)N[C@H](C)C(=O)N[C@H](CCC(=O)OCCCNC(=O)c1cccc2c(=O)c3ccccc3[nH]c12)C(N)=O (stereo partly specified)
[29]
  Cytotoxicity: Active
[8]
  MID log LC50: 4.04 M
[30]
  Cytotoxicity: Active
[31]
  Cytotoxicity: Active

## CC(=O)N[C@@H]1[C@H](OCc2ccccc2)OC(CO)C(O)[C@H]1OC(C)C(=O)N[C@H](C)C(=O)N[C@H](CCC(=O)OCCCCNC(=O)c1cccc2cc3ccccc3nc12)C(N)=O (stereo partly specified)
[26]
  IA: inactive
[27]
  IA: inactive
[28]
  IA: inactive

## CC(=O)N[C@@H]1[C@H](OCc2ccccc2)OC(CO)C(O)[C@H]1OC(C)C(=O)N[C@H](C)C(=O)N[C@H](CCC(=O)OCCNC(=O)c1cccc2cc3ccccc3nc12)C(N)=O (stereo partly specified)
[26]
  IA: inactive
[27]
  IA: inactive
[28]
  IA: inactive
